Laboratory results reported in ChEMBL document CHEMBL4152236, “Substituted 1,5-naphthyridine derivatives as novel antileishmanial agents. Synthesis and biological evaluation” (Eur J Med Chem, 2018).
Active and inactive are the calls of the source. No cut-off for these calls is given here.

How the values were obtained:
[1] = test system: Leishmania infantum; assay: Leishmanicidal activity against promastigote stage of iRFP expressing Leishmania infantum BCN150 assessed as decrease in parasite viability; assay type: functional, organism-based
How it was run: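 Promastigotes grown in M199 with 10% heat-inactivated FCS, seeded at 10^6 cells/mL. Compounds given as three-fold DMSO stock dilutions, final DMSO ≤0.1%. Viability read as infrared fluorescence (ex 684, em 708 nm). IC50 is the 50% emission reduction versus DMSO control, from nonlinear fits. Triplicate wells.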

[2] = test system: Leishmania infantum; assay: Leishmanicidal activity against amastigote stage of iRFP expressing Leishmania infantum BCN150 infected in BALB/c mouse splenocytes assessed as decrease in parasite viability after 72 hrs; assay type: functional, organism-based; details: BCN150, 72 h
How it was run: (§1)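 Female BALB/c mice infected intravenously with metacyclic L. infantum-iRFP promastigotes. After 5 weeks, spleens collagenase-digested (2 mg/mL, 20 min, 37 °C); splenocytes plated in RPMI with 20% FCS. Compounds added at 10 to 0.07 μM for 72 h. Infrared emission read at 708 nm; IC50 is the 50% reduction versus DMSO control. SI = CC50 in uninfected splenocytes / amastigote IC50.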

[3] = Cytotoxicity against BALB/c mouse splenocytes assessed as decrease in […] viability after 72 hrs by Alamar blue assay; assay type: cell-based, Splenocyte
How it was run: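 Uninfected BALB/c mouse splenocytes, obtained and cultured as for the explants (RPMI, 20% FCS), exposed to compounds at 100 to 0.8 μM for 72 h at 37 °C. Viability read by Alamar Blue. CC50 taken from dose-response curves. Mean ± sd of at least three experiments in triplicate.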

[4] = Selectivity index, ratio of CC50 for BALB/c mouse splenocytes to IC50 for amastigote stage of iRFP expressing Leishmania infantum BCN150 infected in BALB/c mouse splenocytes; assay type: toxicity, cell-based; details: read-out: Ratio CC50/IC50; how it was run: as §1
[5] = Inhibition of Leishmania donovani Top1B expressed in Top1B deficient Saccharomyces cerevisiae EKY3 assessed as decrease in relaxation of supercoiled pSK DNA preincubated for 15 mins followed by DNA addition and measured after 1 to 16 mins by agarose gel electrophoresis
How it was run: (§2)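 Recombinant LTopIB or hTopIB from TopIB-deficient yeast EKY3 (galactose-induced), purified on phosphocellulose then phenyl-Sepharose. Enzyme (1 unit) preincubated with compound for 15 min at 37 °C. Then 0.5 μg supercoiled pSK DNA added in 10 mM Tris-HCl pH 7.5, 5 mM MgCl₂, 0.1 mM EDTA, 50 mM KCl, BSA. Incubated at 37 °C, stopped with 1% SDS. Agarose gel; relaxed and supercoiled bands quantified.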

[6] = target: T1, DNA topoisomerase 1 (Homo sapiens, UniProt P11387); assay: Inhibition of human Top1B expressed in Top1B deficient Saccharomyces cerevisiae EKY3 assessed as decrease in relaxation of supercoiled pSK DNA preincubated for 15 mins followed by DNA addition and measured after 1 to 16 mins by agarose gel electrophoresis; how it was run: as §2
T1 sequence (P11387 whole entry): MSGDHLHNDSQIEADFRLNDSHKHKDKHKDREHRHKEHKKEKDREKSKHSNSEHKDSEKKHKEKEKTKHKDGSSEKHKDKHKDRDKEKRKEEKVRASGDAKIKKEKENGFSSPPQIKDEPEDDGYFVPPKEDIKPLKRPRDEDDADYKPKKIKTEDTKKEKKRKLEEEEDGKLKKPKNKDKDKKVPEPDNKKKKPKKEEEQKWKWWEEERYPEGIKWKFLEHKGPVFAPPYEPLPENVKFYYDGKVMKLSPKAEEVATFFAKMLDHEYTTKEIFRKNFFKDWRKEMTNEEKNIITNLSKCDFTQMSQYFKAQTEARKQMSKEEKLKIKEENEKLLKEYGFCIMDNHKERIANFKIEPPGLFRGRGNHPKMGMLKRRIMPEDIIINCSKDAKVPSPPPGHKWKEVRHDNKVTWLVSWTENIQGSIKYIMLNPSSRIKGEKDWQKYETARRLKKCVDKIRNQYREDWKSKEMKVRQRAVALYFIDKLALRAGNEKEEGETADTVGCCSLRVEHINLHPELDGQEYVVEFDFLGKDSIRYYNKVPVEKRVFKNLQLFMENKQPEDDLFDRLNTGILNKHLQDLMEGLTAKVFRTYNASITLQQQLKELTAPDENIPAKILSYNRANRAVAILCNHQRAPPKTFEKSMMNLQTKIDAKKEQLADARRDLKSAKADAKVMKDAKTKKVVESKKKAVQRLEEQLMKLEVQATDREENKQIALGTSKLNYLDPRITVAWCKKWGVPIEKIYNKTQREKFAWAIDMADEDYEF

[7] = test system: Leishmania donovani; assay: Inhibition of Leishmania donovani Top1B expressed in Top1B deficient Saccharomyces cerevisiae EKY3 assessed as decrease in relaxation of supercoiled pSK DNA at 100 uM at 37 degC preincubated for 15 mins followed by DNA addition and measured after 1 to 16 mins by agarose gel electrophoresis; how it was run: as §2

Row | IC50 ([5]; read-out: IC50) [µM] | IC50 ([6]; read-out: IC50) [µM] | IC50 [5] | IC50 [6] | inhibition [7] | SMILES | IC50 [1] [µM] | IC50 [2] [µM] | CC50 at 72 h [3] [µM] | selectivity ratio [4]
1 | 62.8 | 82.1 |  |  |  | FC(F)(F)c1ccc(-c2cc(-c3ccsc3)c3ncccc3n2)cc1 | > 100 | 3.67 | 181 | 49.4
2 |  |  | Not Active | Not Active |  | COc1ccc(-c2cc(-c3cccc([N+](=O)[O-])c3)nc3cccnc23)cc1 | 45.2 | 3.79 | 133 | 35.1
3 | 76.6 | 73.1 |  |  |  | Fc1ccc(-c2cc(-c3ccccc3)c3ncccc3n2)cc1F | > 100 | 2.82 | 21.7 | 7.7
4 |  | 82 |  |  |  | COc1cccc(-c2cc(-c3ccccc3)c3ncccc3n2)c1 | > 100 | 0.58 | 157 | 272
5 | 75.7 | 70.6 |  |  |  | Cc1c(-c2ccc(C(F)(F)F)cc2)nc2cccnc2c1-c1ccccc1 | > 100 | 2.37 | 126 | 53.2
6 |  |  |  | Not Active |  | O=[N+]([O-])c1cccc(-c2cc(-c3ccccc3)c3ncccc3n2)c1 | 79.2 | 1.02 | 146 | 143
7 | 58.1 | 83.3 |  |  |  | Fc1ccc(-c2cc(-c3ccc(-c4ccccc4)cc3)c3ncccc3n2)cc1 | 45.2 | 5.04 | 153 | 30.2
8 |  |  | Not Active | Not Active |  | COc1ccc(-c2cc(-c3ccc([N+](=O)[O-])cc3)nc3cccnc23)cc1 | 20.7 | 0.58 | 109 | 187
9 |  | 11.2 |  |  | Active | c1ccc(-c2cc(-c3ccccc3)c3ncccc3n2)cc1 | 27.2 | 8.42 | 54.8 | 6.5
10 | 69.5 | 72.7 |  |  |  | FC(F)(F)c1ccc(-c2cc(-c3ccccc3)c3ncccc3n2)cc1 | 37.3 | 0.47 | 65.7 | 140
11 |  |  |  | Not Active |  | COc1ccc(-c2cc(-c3ccc(C(F)(F)F)cc3)nc3cccnc23)cc1 | > 100 | 2.26 | 152 | 67.1
12 | 78.7 | 67.5 |  |  |  | O=[N+]([O-])c1cccc(-c2cc(-c3ccc(-c4ccccc4)cc3)c3ncccc3n2)c1 | 15.1 | 0.29 | 30.1 | 104
13 |  |  |  |  |  | C[C@@H]1[C@H](O)[C@@H](C)/C=C/C=C/C=C/C=C/C=C/C=C/C=C/[C@H](O[C@@H]2O[C@H](C)[C@@H](O)[C@H](N)[C@@H]2O)C[C@@H]2O[C@](O)(C[C@@H](O)C[C@@H](O)[C@H](O)CC[C@@H](O)C[C@@H](O)CC(=O)O[C@H]1C)C[C@H](O)[C@H]2C(=O)O [AMPHOTERICIN B] |  |  | > 20 | > 62.5
14 | 49.3 | 43.8 |  |  |  | Fc1ccc(-c2cc(-c3ccsc3)c3ncccc3n2)cc1 | 67 | 7.93 | 32.5 | 4.1
15 |  |  | Not Active | Not Active |  | COc1ccc(-c2cc(-c3ccc(F)cc3)nc3cccnc23)cc1 | 97.2 | 0.76 | 24.2 | 31.8
16 |  | 50.9 |  |  |  | FC(F)(F)c1ccc(-c2cc(-c3ccc(C(F)(F)F)cc3)c3ncccc3n2)cc1 | > 100 | 9.47 | 178 | 18.8
17 | 81.9 | 72.8 |  |  |  | Fc1ccc(-c2cc(-c3ccccc3)c3ncccc3n2)cc1 | > 100 | 7.41 | 124 | 16.7

Row | SMILES | IC50 ([5]; read-out: IC50) [µM] | IC50 ([6]; read-out: IC50) [µM] | IC50 [5] | IC50 [6] | inhibition [7] | IC50 [1] [µM] | IC50 [2] [µM] | CC50 at 72 h [3] [µM] | selectivity ratio [4]
18 | CC[C@@]1(O)C(=O)OCc2c1cc1n(c2=O)Cc2cc3ccccc3nc2-1 [CAMPTOTHECIN] | 75.7 |  |  |  |  |  |  |  | 
